Twelve molecules from paper PMC7227796 (ACS chemical neuroscience, 2020) can be followed below.

Read-outs that look alike come from different tables or passages of the source. Marks after values point to notes of the source that are not given here.

Assay [1] has as its target GluN1/GluN2C NMDA receptor (Rattus norvegicus, UniProt P35439+Q00961). As to the kind of experiment: Two-electrode voltage-clamp recordings, Xenopus oocytes expressing GluN1/GluN2C. Type of assay: cell-based. The method, boiled down:
(§1)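 Xenopus oocytes were injected with rat GluN1-1a and GluN2A, 2B, 2C or 2D cRNA at a 1:2 ratio. Two-electrode voltage clamp was run 2–6 days later at room temperature and −40 mV. Bath was 90 NaCl, 1 KCl, 10 HEPES, 0.5 BaCl2, 0.01 EDTA (mM), pH 7.4. Currents were evoked by 1 μM glutamate plus 100 μM glycine, with test compound gravity-perfused. Hill fits gave IC50 per oocyte (5–6 oocytes). Ki was derived by Cheng-Prusoff using earlier glutamate EC50 values.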

For assay [2], the target named is GluK3 (Rattus norvegicus, UniProt P42264). Briefly: Radioligand binding at recombinant homomeric GluK3. The following applies: for GluK3 % specific binding (Table 5): mean ± SD, ligand concentration not given. Put shortly:
(§2)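 Membranes from sf9 cells expressing rat homomeric GluK1, GluK2 or GluK3 were incubated in 50 mM Tris-HCl, pH 7.1, for 2 h at 4 °C. Radioligand was [3H]-(S)-NF608 for GluK1 and [3H]kainic acid for GluK2 and GluK3. Samples were filtered on GF/B, washed twice with ice-cold buffer, dried for 1 h at 70 °C and counted by scintillation. Ki came from 12–16-point triplicate curves. Single-point % specific binding is mean ± SD of three experiments, at 10 μM test compound where stated.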

Assay [3] addresses native KA receptors. As to the kind of experiment: Radioligand binding at native KA receptors. The conditions noted are these: rat synaptosomes, [3H]KA. Put shortly:
(§3)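 Rat cortical synaptosomal membranes were labelled with 5 nM [3H]AMPA (AMPA), 5 nM [3H]KA (KA) or [3H]CGP39653 (NMDA). Test compound was run at 12–16 concentrations in triplicate, with three to six independent experiments. Cpm were fitted by nonlinear regression. Values are reported as pIC50 for AMPA and KA and as pKi for NMDA, each as mean with SEM.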

The target in assay [4] is GluN1/GluN2B NMDA receptor (Rattus norvegicus, UniProt P35439+Q00960). Briefly: Two-electrode voltage-clamp recordings, Xenopus oocytes expressing GluN1/GluN2B. In kind it is cell-based. Put shortly: as §1
On the technique in general: Two-electrode voltage clamp holds a large cell at a set potential and records current.

For assay [5], the target named is GluN1/GluN2A NMDA receptor (Rattus norvegicus, UniProt P35439+Q00959). Briefly: Two-electrode voltage-clamp recordings, Xenopus oocytes expressing GluN1/GluN2A. In kind it is cell-based. Put shortly:
as §1

Assay [6] addresses GluK2 (Rattus norvegicus, UniProt P42260). As to the kind of experiment: Radioligand binding at recombinant homomeric GluK2. The following applies: for GluK2 % specific binding (Table 5): mean ± SD, ligand concentration not given. Put shortly: as §2
For assay [7], the target named is GluK1 (Rattus norvegicus, UniProt P22756). Briefly: Radioligand binding at recombinant homomeric GluK1. The following applies: for GluK1 % specific binding (Table 5): [3H]NF608, mean ± SD, ligand concentration not given. Put shortly: as §2
Sequence of GluK1 (P22756 31-920 isoform P22756-4 limits assumed): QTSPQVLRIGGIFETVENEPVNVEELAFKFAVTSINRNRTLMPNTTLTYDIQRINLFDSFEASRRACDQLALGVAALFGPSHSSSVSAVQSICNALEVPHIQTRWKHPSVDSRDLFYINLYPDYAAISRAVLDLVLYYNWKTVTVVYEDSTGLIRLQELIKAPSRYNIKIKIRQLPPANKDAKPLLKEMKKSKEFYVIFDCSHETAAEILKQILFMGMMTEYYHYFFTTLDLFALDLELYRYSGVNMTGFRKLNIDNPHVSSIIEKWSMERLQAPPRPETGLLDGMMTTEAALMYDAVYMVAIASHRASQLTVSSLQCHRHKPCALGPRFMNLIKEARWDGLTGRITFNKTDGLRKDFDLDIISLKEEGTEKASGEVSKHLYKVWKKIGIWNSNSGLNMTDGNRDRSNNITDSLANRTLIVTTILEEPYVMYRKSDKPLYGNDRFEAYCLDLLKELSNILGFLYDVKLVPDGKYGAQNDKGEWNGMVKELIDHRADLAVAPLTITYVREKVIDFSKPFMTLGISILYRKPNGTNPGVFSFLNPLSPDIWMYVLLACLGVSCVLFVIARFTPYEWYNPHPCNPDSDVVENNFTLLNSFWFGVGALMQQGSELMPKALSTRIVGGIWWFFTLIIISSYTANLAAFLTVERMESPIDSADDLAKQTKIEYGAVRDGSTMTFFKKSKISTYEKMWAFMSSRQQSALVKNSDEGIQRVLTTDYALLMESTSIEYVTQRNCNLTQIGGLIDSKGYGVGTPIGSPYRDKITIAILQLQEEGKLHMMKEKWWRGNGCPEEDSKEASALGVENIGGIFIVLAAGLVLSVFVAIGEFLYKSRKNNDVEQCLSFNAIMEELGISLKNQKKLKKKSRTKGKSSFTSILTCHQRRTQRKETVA
Assay [8] concerns the target native NMDA receptors. As to the kind of experiment: Radioligand binding at native NMDA receptors. Further details: species or system rat. The conditions noted are these: rat synaptosomes, [3H]CGP-39653; for Ki: read-out: NMDA Ki, native iGluRs (synaptosomes). The method, boiled down: as §3
Assay [9] deals with native AMPA receptors. Briefly: Radioligand binding at native AMPA receptors. The following applies: rat synaptosomes, [3H]AMPA; for IC50: read-out: AMPA IC50, native iGluRs (synaptosomes). The method, boiled down: as §3
The target in assay [10] is GluN1/GluN2D NMDA receptor (Rattus norvegicus, UniProt P35439+Q62645). Briefly: Two-electrode voltage-clamp recordings, Xenopus oocytes expressing GluN1/GluN2D. In kind it is cell-based. Put shortly:
as §1

[11] abbreviates: read-out: GluK3 Ki, cloned homomeric iGluRs, [3H]KA, mean ± SEM.
[12] abbreviates: read-out: GluK2 Ki, cloned homomeric iGluRs, [3H]KA, mean ± SEM.
[13] abbreviates: 10 μM ligand concentration, [3H]KA, mean ± SD (Tables 2, 4).

Sequence of GluK3 (P42264 32-919): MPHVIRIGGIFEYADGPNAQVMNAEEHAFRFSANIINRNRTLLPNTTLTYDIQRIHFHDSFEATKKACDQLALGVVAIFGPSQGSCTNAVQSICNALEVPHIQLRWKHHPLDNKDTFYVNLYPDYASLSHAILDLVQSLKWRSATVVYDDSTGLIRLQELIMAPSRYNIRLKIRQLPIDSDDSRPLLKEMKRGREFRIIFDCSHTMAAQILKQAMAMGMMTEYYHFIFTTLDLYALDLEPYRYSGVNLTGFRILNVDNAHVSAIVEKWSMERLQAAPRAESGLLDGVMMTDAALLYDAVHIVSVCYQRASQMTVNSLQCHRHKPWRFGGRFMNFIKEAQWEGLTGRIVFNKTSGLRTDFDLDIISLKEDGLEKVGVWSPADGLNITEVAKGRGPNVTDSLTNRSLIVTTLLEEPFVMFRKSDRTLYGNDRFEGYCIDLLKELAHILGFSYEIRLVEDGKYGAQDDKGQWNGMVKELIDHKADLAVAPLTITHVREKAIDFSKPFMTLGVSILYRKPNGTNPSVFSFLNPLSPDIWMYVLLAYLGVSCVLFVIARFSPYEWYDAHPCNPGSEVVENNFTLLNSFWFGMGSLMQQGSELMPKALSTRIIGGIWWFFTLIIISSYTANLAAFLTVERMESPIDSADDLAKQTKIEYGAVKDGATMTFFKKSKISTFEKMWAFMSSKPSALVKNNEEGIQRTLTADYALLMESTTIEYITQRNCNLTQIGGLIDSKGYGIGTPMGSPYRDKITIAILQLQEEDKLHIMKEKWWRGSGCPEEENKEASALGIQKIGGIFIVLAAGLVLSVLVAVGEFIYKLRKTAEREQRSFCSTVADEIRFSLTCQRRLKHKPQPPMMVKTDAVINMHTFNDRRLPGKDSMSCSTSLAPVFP
Sequence of GluK2 (P42260 32-908): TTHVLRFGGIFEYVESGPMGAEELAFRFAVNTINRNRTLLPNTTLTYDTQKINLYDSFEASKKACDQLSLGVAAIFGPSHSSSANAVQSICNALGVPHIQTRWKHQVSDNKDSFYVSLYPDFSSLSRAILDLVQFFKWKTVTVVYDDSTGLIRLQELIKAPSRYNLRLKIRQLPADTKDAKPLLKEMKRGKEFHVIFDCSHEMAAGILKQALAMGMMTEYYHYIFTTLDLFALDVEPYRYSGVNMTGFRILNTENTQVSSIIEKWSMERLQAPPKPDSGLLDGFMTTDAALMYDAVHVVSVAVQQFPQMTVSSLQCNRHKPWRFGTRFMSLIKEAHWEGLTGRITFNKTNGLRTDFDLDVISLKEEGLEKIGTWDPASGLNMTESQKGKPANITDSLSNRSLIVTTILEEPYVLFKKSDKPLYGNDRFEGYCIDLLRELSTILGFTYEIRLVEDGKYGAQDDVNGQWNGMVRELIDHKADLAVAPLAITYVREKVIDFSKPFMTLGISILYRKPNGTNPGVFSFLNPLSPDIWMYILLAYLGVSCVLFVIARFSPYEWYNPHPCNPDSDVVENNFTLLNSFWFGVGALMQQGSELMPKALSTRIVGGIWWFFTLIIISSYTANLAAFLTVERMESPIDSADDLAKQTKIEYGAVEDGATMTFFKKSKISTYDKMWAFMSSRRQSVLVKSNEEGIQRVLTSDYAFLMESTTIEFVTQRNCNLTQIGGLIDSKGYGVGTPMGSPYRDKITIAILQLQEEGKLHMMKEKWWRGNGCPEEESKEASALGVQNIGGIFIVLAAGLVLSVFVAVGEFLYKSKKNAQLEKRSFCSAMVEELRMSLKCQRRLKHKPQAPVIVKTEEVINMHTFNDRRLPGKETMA
Sequence of GluN1/GluN2C NMDA receptor (Q00961 20-1237, other chains not shown): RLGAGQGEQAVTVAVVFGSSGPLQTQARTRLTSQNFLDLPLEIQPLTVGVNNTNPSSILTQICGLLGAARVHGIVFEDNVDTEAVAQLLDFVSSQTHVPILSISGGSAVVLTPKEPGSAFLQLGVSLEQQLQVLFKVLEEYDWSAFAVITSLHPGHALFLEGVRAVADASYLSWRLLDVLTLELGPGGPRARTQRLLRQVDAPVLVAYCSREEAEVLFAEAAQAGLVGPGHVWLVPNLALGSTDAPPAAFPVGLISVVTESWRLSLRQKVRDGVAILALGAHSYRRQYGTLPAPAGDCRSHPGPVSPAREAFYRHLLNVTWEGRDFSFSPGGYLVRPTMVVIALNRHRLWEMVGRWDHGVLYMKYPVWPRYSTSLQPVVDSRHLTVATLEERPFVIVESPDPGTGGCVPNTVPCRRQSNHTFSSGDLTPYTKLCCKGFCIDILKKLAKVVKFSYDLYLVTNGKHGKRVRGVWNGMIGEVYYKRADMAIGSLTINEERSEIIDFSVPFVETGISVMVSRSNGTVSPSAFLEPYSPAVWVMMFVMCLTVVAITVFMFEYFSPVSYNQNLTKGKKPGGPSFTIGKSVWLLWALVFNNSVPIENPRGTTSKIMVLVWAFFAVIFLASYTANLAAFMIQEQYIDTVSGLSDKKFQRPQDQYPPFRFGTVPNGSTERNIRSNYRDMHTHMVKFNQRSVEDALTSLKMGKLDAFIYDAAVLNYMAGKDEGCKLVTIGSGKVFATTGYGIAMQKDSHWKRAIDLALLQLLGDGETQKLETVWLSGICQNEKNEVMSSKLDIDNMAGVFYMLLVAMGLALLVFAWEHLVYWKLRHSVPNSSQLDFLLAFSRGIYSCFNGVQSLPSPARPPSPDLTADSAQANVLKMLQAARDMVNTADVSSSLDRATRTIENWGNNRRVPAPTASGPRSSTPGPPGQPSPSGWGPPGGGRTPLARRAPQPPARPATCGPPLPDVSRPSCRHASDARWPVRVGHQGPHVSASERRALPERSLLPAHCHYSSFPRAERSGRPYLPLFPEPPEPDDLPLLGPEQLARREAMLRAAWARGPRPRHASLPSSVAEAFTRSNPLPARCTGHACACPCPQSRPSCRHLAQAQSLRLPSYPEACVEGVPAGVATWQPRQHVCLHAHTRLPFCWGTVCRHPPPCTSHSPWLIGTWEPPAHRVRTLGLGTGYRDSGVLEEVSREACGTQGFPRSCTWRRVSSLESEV

`O=C(O)C(F)(F)F.O=C(O)c1ccc([C@H]2CCN[C@@H]2C(=O)O)cc1` [compound 7, (2S,3R)-3-(4-Carboxyphenyl)pyrrolidine-2-carboxylic acid trifluoro acetic acid]: the IC50 (commonly the midpoint of a concentration-inhibition curve) is 193 ± 6.1 µM in assay [1]; 165 ± 14.1 µM in assay [4]; 45 ± 1.5 µM in assay [5]; greater than 100 µM in assay [9]; 159 ± 8.7 µM in assay [10]. Further, the Ki – broadly, the dissociation constant of the complex between target and ligand, obtained from inhibition or displacement – in assay [2] is greater than 100 µM; in [6], greater than 100 µM; in [7], greater than 100 µM; in assay [8] it was 8.5 µM. Moreover, the “KA IC50, native iGluRs (synaptosomes)” value in assay [3] is greater than 100 µM.

As for `O=C(O)c1cccc([C@H]2[C@H](CCNCc3ccccc3)CN[C@@H]2C(=O)O)c1` [9c, (2S,3R,4S)-4-(2-(Benzylamino)ethyl)-3-(3-carboxyphenyl)pyrrolidine-2-carboxylic acid], the Ki in assay [2] is 2.46 ± 0.54 µM; in assay [6] it was greater than 100 µM; in assay [7], 2.98 ± 0.96 µM; in assay [8] it was greater than 100 µM. Moreover, in [6] ([3H]KA), the “GluK2 % specific binding (Table 5)” value is 86 ± 6%. Also, the “AMPA pIC50 with SEM (in brackets)” value in [9] worked out at 4.83 ± 0.05. For the same molecule, the IC50 in assay [9] came out at 15 µM.

Consider `Cl.O=C(O)c1cc(NC(=O)c2ccccc2)cc([C@H]2CCN[C@@H]2C(=O)O)c1` (racemic) [(±)-5m, (±)-2,3-trans-3-(3-Benzamido-5-carboxyphenyl)pyrrolidine-2-carboxylic acid hydrochloride], for which the Ki in assay [2] (setting [11]) was 3.95 ± 0.2 µM. In assay [3], the “KA IC50, native iGluRs (synaptosomes)” value came to 16 µM and the “KA pIC50 with SEM (in brackets)” value worked out at 4.81±0.03. Also, the Ki in assay [6] (setting [12]) was roughly 100 µM. In assay [8], the “NMDA pKi with SEM (in brackets)” value was found to be 5.16±0.04 and the Ki was found to be 6.9 µM. In [9], the “AMPA pIC50 with SEM (in brackets)” value is reported as 4.63±0.04 and the IC50 is 24 µM.

As to `Cl.O=C(O)c1cc([C@H]2CCN[C@@H]2C(=O)O)cc(Br)c1Cl` [6a, (2S,3R)-3-(3-Bromo-5-carboxy-4-chlorophenyl)pyrrolidine-2-carboxylic acid hydrochloride], the Ki in assay [2] was no less than 100 µM; in [6], no less than 100 µM; in assay [7], no less than 100 µM; in assay [8], 1 to 10 µM. Besides, the “KA IC50, native iGluRs (synaptosomes)” value in assay [3] was greater than 100 µM. The IC50 in assay [9] is greater than 100 µM.

As for `Cl.O=C(O)c1cc(NS(=O)(=O)c2ccccn2)cc([C@H]2CCN[C@@H]2C(=O)O)c1` (racemic) [(±)-5l, (±)-2,3-trans-3-(3-Carboxy-5-(pyridine-2-sulfonamido)phenyl)pyrrolidine-2-carboxylic acid hydrochloride], the values for the Ki in [2] (setting [11]), in assay [6] (setting [12]) and in [8] were 14 ± 0.9 µM, roughly 100 µM and 36 µM, respectively. Moreover, the “KA IC50, native iGluRs (synaptosomes)” value in assay [3] is greater than 100 µM. For the same molecule, in assay [8], the “NMDA pKi with SEM (in brackets)” value stood at 4.46±0.08. Also, in assay [9], the “AMPA pIC50 with SEM (in brackets)” value is 4.57±0.04. In assay [9], the IC50 was determined as 27 µM.

With `Cl.Cl.Nc1cc(C(=O)O)cc([C@H]2CCN[C@@H]2C(=O)O)c1` (racemic) [(±)-5j, (±)-2,3-trans-(3-Amino-5-carboxyphenyl)pyrrolidine-2-carboxylic acid dihydrochloride], the Ki in [2] (setting [11]) amounted to 19.3 ± 0.9 µM. In assay [3], the “KA IC50, native iGluRs (synaptosomes)” value was 86 µM and the “KA pIC50 with SEM (in brackets)” value is recorded as 4.07±0.04. In addition, the Ki in assay [6] (setting [12]) is greater than 100 µM. Further, in assay [8], the “NMDA pKi with SEM (in brackets)” value is reported as 4.87±0.05 and the Ki was determined as 14 µM. In addition, in assay [9], the “AMPA pIC50 with SEM (in brackets)” value is listed as 4.29±0.07 and the IC50 came out at 52 µM.

With `CNCC[C@@H]1CN[C@H](C(=O)O)[C@H]1c1cccc(C(=O)O)c1` [9b, (2S,3R,4S)-3-(3-Carboxyphenyl)-4-(2-(methylamino)ethyl)pyrrolidine-2-carboxylic acid], the Ki was greater than 100 µM in assay [2], greater than 100 µM in assay [6], roughly 10 µM in assay [7] and greater than 100 µM in [8]. The “GluK3 % specific binding (Table 5)” value in assay [2] ([3H]KA) is listed as 83 ± 6%. Further, the “KA IC50, native iGluRs (synaptosomes)” value in [3] is greater than 100 µM. Further, the “GluK2 % specific binding (Table 5)” value in [6] ([3H]KA) turned out to be 99 ± 6%. In addition, in assay [7], the “GluK1 % specific binding (Table 5)” value was found to be 50 ± 6%. Also, the “AMPA pIC50 with SEM (in brackets)” value in assay [9] is given as 4.16 ± 0.02. In assay [9], the IC50 stood at 69 µM.

Take `O=C(O)c1cccc([C@H]2[C@H](CCO)CN[C@@H]2C(=O)O)c1` [9d, (2S,3R,4S)-3-(3-Carboxyphenyl)-4-(2-hydroxyethyl)pyrrolidine-2-carboxylic acid]: the Ki in assay [2] is greater than 10 µM. The “GluK3 % specific binding (Table 5)” value in [2] ([3H]KA) stood at 57 ± 2%. In addition, in assay [3], the “KA IC50, native iGluRs (synaptosomes)” value is 13 µM and the “KA pIC50 with SEM (in brackets)” value turned out to be 4.89 ± 0.3. Besides, the Ki in assay [6] is greater than 100 µM. Moreover, the “GluK2 % specific binding (Table 5)” value in [6] ([3H]KA) is reported as 93 ± 7%. In assay [7], the Ki is greater than 10 µM and the “GluK1 % specific binding (Table 5)” value was determined as 60 ± 6%. Moreover, in assay [8], the “NMDA pKi with SEM (in brackets)” value turned out to be 4.22 ± 0.03 and the Ki worked out at 61 µM. Besides, in assay [9], the “AMPA pIC50 with SEM (in brackets)” value is 4.47 ± 0.007 and the IC50 came to 35 µM.

For the molecule “(2S,3R)-3-(4-Amino-3-carboxyphenyl)pyrrolidine-2-carboxylic acid dihydrochloride [4g]”, the “GluK3 % specific binding” value in [2] (setting [13]) is given as “(64 ± 4)^d %”. Further, the “KA IC50, native iGluRs (synaptosomes)” value in [3] was greater than 100 µM. For the same molecule, the “GluK2 % specific binding” value in assay [6] (setting [13]) was “(77 ± 5)^d %”. For the same molecule, the “GluK1 % specific binding” value in [7] (10 μM ligand concentration, [3H]NF608, mean ± SD (Table 2)) is listed as “(70 ± 16)^d %”. Moreover, in [8], the Ki was greater than 100 µM. The IC50 in assay [9] was greater than 100 µM.

For `Cl.O=C(O)C[C@@H]1CN[C@H](C(=O)O)[C@H]1c1cccc(C(=O)O)c1` [9e, (2S,3R,4S)-4-(Carboxymethyl)-3-(3-carboxyphenyl)pyrrolidine-2-carboxylic acid hydrochloride], the Ki in [2], in [6], in [7] and in assay [8] was greater than 100 µM in each case. The “GluK3 % specific binding (Table 5)” value in assay [2] ([3H]KA) is 95 ± 3%. In addition, the “KA IC50, native iGluRs (synaptosomes)” value in [3] was greater than 100 µM. Besides, in assay [6] ([3H]KA), the “GluK2 % specific binding (Table 5)” value turned out to be 97 ± 7%. Moreover, the “GluK1 % specific binding (Table 5)” value in [7] is reported as 93 ± 3%. Further, the IC50 in assay [9] was greater than 100 µM.

Consider `Cl.O=C(O)c1cc(Br)cc([C@H]2CCN[C@@H]2C(=O)O)c1` [5b, (2S,3R)-3-(3-Bromo-5-carboxyphenyl)pyrrolidine-2-carboxylic acid hydrochloride], for which the Ki in [2] came out at 2.42 ± 0.11 µM. In addition, in assay [3], the “KA IC50, native iGluRs (synaptosomes)” value was 10 µM and the “KA pIC50 with SEM (in brackets)” value stood at 4.99 ± 0.04. In addition, the Ki in assay [6] was greater than 100 µM. The Ki in assay [7] was 5.88 ± 0.6 µM. In addition, in assay [8], the “NMDA pKi with SEM (in brackets)” value is recorded as 5.63 ±0.05 and the Ki was determined as 2.4 µM. Besides, in [9], the “AMPA pIC50 with SEM (in brackets)” value is reported as 4.60 ± 0.04 and the IC50 is 26 µM.

Turning to `Cc1ccc(S(=O)(=O)Nc2cc(C(=O)O)cc([C@H]3CCN[C@@H]3C(=O)O)c2)cc1.Cl` (racemic) [(±)-5k, (±)-2,3-trans-(3-Carboxy-5-((4-methylphenyl)sulfonamido)phenyl)pyrrolidine-2-carboxylic acid hydrochloride], the Ki in [2] (setting [11]) was 10.9 ± 0.5 µM; in [6] (setting [12]) it was 19 µM; in assay [8], 15 µM. Also, in assay [3], the “KA IC50, native iGluRs (synaptosomes)” value was greater than 100 µM. Further, in assay [8], the “NMDA pKi with SEM (in brackets)” value is given as 4.82±0.03. Moreover, in assay [9], the “AMPA pIC50 with SEM (in brackets)” value came out at 4.65±0.09. Moreover, the IC50 in assay [9] amounted to 23 µM.
